Test results published in ChEMBL document CHEMBL5226344, “A Chemical Strategy for Intracellular Arming of an Endogenous Broad-Spectrum Antiviral Nucleotide” (J Med Chem, 2021).
The source made the active and inactive calls. The rule behind the calls is not given here.

How the values were obtained:
[1] = Drug metabolism in human Huh-7 cells expressing HINT1 assessed as ddhCTP level at 100 uM incubated for 24 hrs measured per 5 million cells by mass spectrometry (Rvb <0.01 nmol); conditions: huh-7, 24 h
West Nile virus [2] = test: (§1) Antiviral activity against West Nile virus infected in African green monkey Vero cells assessed as reduction in virus-induced cytopathic effect at 0.1 to 1 mM cells were pretreated with compound for 24 hrs followed by drug removal and subsequent viral infection for 1 hr and later incubated with compound and measured at 3 days post-infection; assay type: functional, organism-based; conditions: dose 0.1-1 mM, time 3.0 day
West Nile virus [3] = test: as §1, with “human Huh7.5” for “African green monkey Vero”; assay type: functional, organism-based; conditions: dose 0.1-1 mM, time 3.0 day
Procedure, shortened: (§2)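 Cells grown in DMEM with 2% FBS, pretreated 24 h before confluency with media containing 0, 0.1 or 1 mM compound (diluted from DMSO stocks). Media removed, WNV (2003 crow isolate) added at MOI 0.1 for 1 h, then washed 3x with HBSS. Drug-containing overlay applied, 37°C, 5% CO2, 3 days. Media harvested, titre by plaque titration, triplicate. One-way ANOVA with Dunnett's test.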

Vero = test: Cytotoxicity against African green monkey Vero cells assessed as reduction in cell viability at 0.1 to 1 mM incubated for 2 days by Alamar Blue assay; assay type: toxicity, cell-based; conditions: chlorocebus sabaeus, 48 h, 1000 µM, dose 0.1-1 mM, time 2 day
Procedure, shortened: (§3)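 HUH7 (2,000 cells/well) or Vero (1,500 cells/well) seeded in 10% FBS medium, 24 h; serially diluted compound added (final DMSO 0.5%); incubated 2 or 5 days; Alamar blue added 2 h before read; fluorescence minus no-cell background, normalized to DMSO control; technical triplicates, at least three biological replicates.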

Huh-7 = test: Cytotoxicity against human Huh-7 cells assessed as reduction in cell viability at 0.1 to 1 mM incubated for 2 days by Alamar Blue assay; assay type: toxicity, cell-based; conditions: huh-7, 48 h, 1000 µM, dose 0.1-1 mM, time 2 day
Procedure, shortened: as §3

West Nile virus [4] = test: as §1, with “human Huh-7” for “African green monkey Vero”; assay type: functional, organism-based; conditions: dose 0.1-1 mM, time 3.0 day
Procedure, shortened: as §2

[5] = Stability of the compound in simulated gastric fluid assessed as parent compound remaining at 200 uM measured after 6 hrs by LC-MS/MS analysis; assay type: physicochemical; conditions: read-out: Stability
[6] = Drug metabolism in human Huh-7 cells transfected with HINT1 assessed as intracellular concentration of ddhCTP at 100 uM incubated for 24 hrs by mass spectrometry; assay type: ADME, cell-based; conditions: huh-7, 24 h
[7] = Cytotoxicity against African green monkey Vero cells assessed as cell viability at 1 mM incubated for 5 days by Alamar Blue assay; assay type: toxicity, cell-based; conditions: chlorocebus sabaeus, time 5 day, read-out: Activity
Procedure, shortened: as §3

[8] = Apparent permeability across apical to basolateral side in human Caco-2 cells at 2 to 10 uM incubated for 2 hrs […]; assay type: ADME, cell-based; conditions: dose 2-10 µM
Procedure, shortened: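 Caco-2 monolayers grown 21-28 days; compound at 2 or 10 μM in HBSS/10 mM HEPES pH 7.4 (DMSO <1%); 2 h at 37°C, 5% CO2; donor and receiver quantified by LC-MS against internal standard; monolayer integrity by Lucifer Yellow; Papp from receiver accumulation rate, volume, area 0.0804 cm2 and initial donor concentration.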

[9] = Cytotoxicity against human Huh-7 cells assessed as cell viability at 1 mM incubated for 5 days by Alamar Blue assay; assay type: toxicity, cell-based; conditions: time 5 day, read-out: Activity
Procedure, shortened: as §3

West Nile virus [10] = test: (§4) Antiviral activity against West Nile virus infected in human Huh-7 cells assessed as log reduction in plaque forming units at 1 mM cells were pretreated with compound for 24 hrs followed by drug removal and subsequent viral infection for 1 hr and later incubated with compound and measured at 3 days post-infection; assay type: functional; conditions: time 4 day
Procedure, shortened: (§5)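 Cells in 24-well plates (2% FBS medium) pretreated 24 h with compound in medium (0, 0.1, 1 mM), medium removed, infected at MOI 0.1 for 1 h, washed three times, overlaid with drug-containing medium; 37°C, 5% CO2 for 3 days (WNV, 2003 crow isolate) or 4 days (ZIKV PRABC59); supernatant titered by plaque assay; triplicates; one-way ANOVA with Dunnett's test.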

Zika virus [11] = test: Antiviral activity against Zika virus PRABC59 infected in African green monkey Vero cells assessed as reduction in virus-induced cytopathic effect at 0.1 to 1 mM cells were pretreated with compound for 24 hrs followed by drug removal and subsequent viral infection for 1 hr and later incubated with compound and measured at 4 days post-infection; assay type: functional, organism-based; conditions: dose 0.1-1 mM, time 5.0 day
[12] = Metabolic stability of the compound in human plasma assessed as parent compound remaining at 2 uM measured upto 2 hrs by LC-MS analysis; assay type: ADME, cell-free
Procedure, shortened: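 Pooled human plasma (3 male, 3 female), pH 7.4, spiked to 2 μM final; 37°C; sampled at 0, 10, 30, 60, 120 min; quenched with MeCN:MeOH containing tolbutamide and labetalol; LC-MS peak-area ratio versus internal standards, percent remaining relative to t0; propantheline as positive control.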

Zika virus [13] = test: as §4, with “against Zika” for “against West Nile”, “virus PRABC59” for “virus”, “at 0.1” for “at 1”, “at 4” for “at 3”; assay type: functional; conditions: time 5 day
Procedure, shortened: as §5

West Nile virus [14] = test: as §4, with “Huh7.5” for “Huh-7”; assay type: functional; conditions: time 4 day
Procedure, shortened: as §5

Zika virus [15] = test: as §4, with “against Zika” for “against West Nile”, “virus PRABC59” for “virus”, “human Huh7.5” for “human Huh-7”, “at 0.1” for “at 1”, “at 4” for “at 3”; assay type: functional; set-up: dose or concentration left out as unconfirmed; conditions: time 5 day
Zika virus [16] = test: (§6) Competitive inhibition of Zika virus RNA-dependent RNA polymerase assessed as chain termination by measuring inhibition of full length RNA production in presence of 10 uM CTP by primer extension assay based PAGE analysis
Procedure, shortened: (§7)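 Purified ZIKV NS5 RdRp (1 μM), E. coli-expressed ubiquitin fusion with C-terminal His tag. Assembled 30 min at 30 °C with pGGC RNA primer, 20-nt RNA template, ATP, GTP and [α-32P]-ATP in HEPES pH 7.5 buffer with Mg2+. Started with UTP, 10 μM CTP and ddhCTP 0–5000 μM, 5 min, EDTA quench. Full-length RNA scored by denaturing 23% PAGE. IC50 from curve fits, 3 independent repeats.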

[17] = as §6
Procedure, shortened: as §7

Compound | Drug metabolism [1] | Activity (West Nile virus [2]) | Activity (West Nile virus [3]) | Activity (Vero) | Activity (Huh-7) | Activity (West Nile virus [4]) | remaining at 6 h, 200 µM [5] | Drug metabolism [6] | viability at 120 h, 1000 µM [7] | Papp A→B at 2 h, up to 10 µM [8] | viability at 120 h, 1000 µM [9] | Activity (West Nile virus [10]) | Activity (Zika virus [11]) | Stability [12] | Activity (Zika virus [13]) | Activity (West Nile virus [14]) | Activity (Zika virus [15]) | inhibition (Zika virus [16]) | IC50 [17]
Nc1ccn([C@@H]2OC(CO)=C[C@H]2O)c(=O)n1 | 0.13 nmol | inactive | inactive | Non-Toxic | Non-Toxic | inactive |  |  |  |  |  |  |  |  |  |  |  |  | 
CC(C)OC(=O)[C@H](C)N[P@@](=O)(OCC1=C[C@@H](O)[C@H](n2ccc(N)nc2=O)O1)Oc1ccccc1 | 3.8 nmol | inactive |  | Non-Toxic | Non-Toxic |  | 76% | > 1 mM | > 60% | 0.03 ×10⁻⁶ cm/s | > 60% | >4 log10PFU/ml | inactive | > 87% | >1 log10PFU/ml | >4 log10PFU/ml | >1 log10PFU/ml |  | 
Nc1ccn([C@@H]2OC(COP(=O)(O)OP(=O)(O)OP(=O)(O)O)=C[C@H]2O)c(=O)n1 |  |  |  |  |  |  |  |  |  |  |  |  |  |  |  |  |  | Dose-Dependent Effect | 320 µM
